ChEMBL document CHEMBL4819106, “Aminopyrazole based CDK9 PROTAC sensitizes pancreatic cancer cells to venetoclax” (Bioorg Med Chem Lett, 2021)
Activity calls are given as the source filed them. The calls are words filed in the database; no cut-off is given here.

Experiments:
[1] = molecular target: T1, Protein cereblon/Cyclin-dependent kinase 1 (Homo sapiens) (UniProt P06493+Q96SW2); assay: Protac activity at CDK1/CRBN in human HEK293 cells assessed as degradation of CDK1 at 0.01 to 10 uM incubated for 24 hrs by Western blot analysis; format: cell-based; details: dose 0.01-10 µM
[2] = system: MIA PaCa-2; assay: Antiproliferative activity against human MIA PaCa-2 cells assessed as sensitizing activity by measuring combination index at ED90 measured after 3 days in presence of ABT- 199 by Prestoblue assay; format: functional; details: time 3 day
Procedure, shortened: (§1)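 MiaPaCa2 cells were treated for 3 days with the CDK9 degrader and a Bcl2-family inhibitor (ABT-263, ABT-199 or WEHI-539), singly and combined. Viability was read by PrestoBlue. Combination index values were calculated with CalcuSyn at effective doses ED50, ED75 and ED90.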

[3] = molecular target: T2, Protein cereblon/Cyclin-dependent kinase 6 (Homo sapiens) (UniProt Q00534+Q96SW2); assay: Protac activity at CDK6/CRBN in human HEK293 cells assessed as degradation of CDK6 at 1 uM measured upto 24 hrs by Western blot analysis; format: cell-based; details: time hrs <=24
Procedure, shortened: (§2)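 Time course in HEK293 cells at 1 μM degrader; lysates collected at indicated time points up to 24 h and probed by western blot for the various CDKs.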

[4] = molecular target: T3, Cyclin-dependent kinase 2 (Homo sapiens, UniProt P24941)
[5] = system: MIA PaCa-2; assay: Antiproliferative activity against human MIA PaCa-2 cells assessed as sensitizing activity by measuring combination index at ED50 measured after 3 days in presence of WEHI-539 by Prestoblue assay; format: functional; details: time 3 day; procedure, shortened: as §1
[6] = molecular target: T4, Protein cereblon/Cyclin-dependent kinase 8 (Homo sapiens) (UniProt P49336+Q96SW2); assay: Protac activity at CDK8/CRBN in human HEK293 cells assessed as degradation of CDK8 at 0.01 to 10 uM incubated for 24 hrs by Western blot analysis; format: cell-based; details: dose 0.01-10 µM
[7] = molecular target: T5, Protein cereblon/Cyclin-dependent kinase 9 (Homo sapiens, UniProt P50750+Q96SW2); assay: Protac activity at CDK9/CRBN in human HEK293 cells assessed as degradation of CDK9 at 1 uM incubated for 24 hrs by Western blot analysis relative to control; format: cell-based
[8] = system: MIA PaCa-2; assay: Antiproliferative activity against human MIA PaCa-2 cells assessed as sensitizing activity by measuring combination index at ED90 measured after 3 days in presence of ABT- 263 by Prestoblue assay; format: functional; details: time 3 day; procedure, shortened: as §1
[9] = molecular target: T5, Protein cereblon/Cyclin-dependent kinase 9; assay: Protac activity at CDK9/CRBN in human HEK293 cells assessed as degradation of CDK9 at 1 uM incubated for 24 hrs in presence of pomalidomide by Western blot analysis; format: cell-based
Procedure, shortened: (§3)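 Competition in HEK293 cells: 10 μM pomalidomide (CRBN ligand) alone or combined with 1 μM degrader for 24 h; lysates analysed by western blot.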

[10] = molecular target: T6, Cyclin-dependent kinase 9 (Homo sapiens, UniProt P50750); assay: Binding affinity to CDK9 (unknown origin)
[11] = system: MIA PaCa-2; assay: Antiproliferative activity against human MIA PaCa-2 cells assessed as sensitizing activity by measuring combination index at ED90 measured after 3 days in presence of WEHI-539 by Prestoblue assay; format: functional; details: time 3 day; procedure, shortened: as §1
[12] = system: MIA PaCa-2; assay: Antiproliferative activity against human MIA PaCa-2 cells assessed as sensitizing activity by measuring combination index at ED75 measured after 3 days in presence of ABT- 199 by Prestoblue assay; format: functional; details: time 3 day; procedure, shortened: as §1
[13] = molecular target: T4, Protein cereblon/Cyclin-dependent kinase 8 (Homo sapiens); assay: Protac activity at CDK8/CRBN in human HEK293 cells assessed as degradation of CDK8 at 1 uM measured upto 24 hrs by Western blot analysis; format: cell-based; details: time hrs <=24; procedure, shortened: as §2
[14] = molecular target: T2, Protein cereblon/Cyclin-dependent kinase 6 (Homo sapiens); assay: Protac activity at CDK6/CRBN in human HEK293 cells assessed as degradation of CDK6 at 0.01 to 10 uM incubated for 24 hrs by Western blot analysis; format: cell-based; details: dose 0.01-10 µM
[15] = system: MIA PaCa-2; assay: Antiproliferative activity against human MIA PaCa-2 cells assessed as sensitizing activity by measuring combination index at ED50 measured after 3 days in presence of ABT- 263 by Prestoblue assay; format: functional; details: time 3 day; procedure, shortened: as §1
[16] = molecular target: T7, Protein cereblon/Cyclin-dependent kinase 2 (Homo sapiens) (UniProt P24941+Q96SW2); assay: Protac activity at CDK2/CRBN in human HEK293 cells assessed as degradation of CDK2 at 1 uM measured upto 24 hrs by Western blot analysis; format: cell-based; details: time hrs <=24; procedure, shortened: as §2
[17] = molecular target: T5, Protein cereblon/Cyclin-dependent kinase 9; assay: Protac activity at CDK9/CRBN in human SUIT-2 cells assessed as degradation of CDK9; format: cell-based
[18] = system: MIA PaCa-2; assay: Antiproliferative activity against human MIA PaCa-2 cells assessed as sensitizing activity by measuring combination index at ED75 measured after 3 days in presence of ABT- 263 by Prestoblue assay; format: functional; details: time 3 day; procedure, shortened: as §1
[19] = molecular target: T5, Protein cereblon/Cyclin-dependent kinase 9; assay: Protac activity at CDK9/CRBN in human MIA PaCa-2 cells assessed as degradation of CDK9; format: cell-based
[20] = molecular target: T8, Protein cereblon/Cyclin-dependent kinase 12 (Homo sapiens) (UniProt Q9NYV4+Q96SW2); assay: Protac activity at CDK12/CRBN in human HEK293 cells assessed as degradation of CDK12 at 1 uM measured upto 24 hrs by Western blot analysis; format: cell-based; details: time hrs <=24; procedure, shortened: as §2
[21] = molecular target: T9, Cyclin-dependent kinase 5 (Homo sapiens, UniProt Q00535); assay: Binding affinity to CDK5 (unknown origin)
[22] = molecular target: Cyclin-dependent kinase 7 (Homo sapiens) (UniProt P50613); assay: Inhibition of CDK7 in human HEK293 cells assessed as reduction in CDK7 level at 10 uM incubated for 24 hrs in presence of flavopiridol by Western blot analysis; format: cell-based
[23] = molecular target: T5, Protein cereblon/Cyclin-dependent kinase 9; assay: Protac activity at CDK9/CRBN in human HEK293 cells assessed as degradation of CDK9 at 1 uM incubated for 24 hrs in presence of MG132 by Western blot analysis; format: cell-based
Procedure, shortened: (§4)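 HEK293 cells co-treated for 24 h with degrader and increasing concentrations of proteasome inhibitor MG132; lysates examined by western blot.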

[24] = molecular target: T6, Cyclin-dependent kinase 9; assay: Inhibition of CDK9 in human HEK293 cells assessed as reduction in CDK9 level at 1 uM incubated for 8 hrs in presence of flavopiridol by Western blot analysis
[25] = molecular target: T3, Cyclin-dependent kinase 2; remark: listed apart in the source
[26] = molecular target: T10, Protein cereblon/Cyclin-dependent kinase 5 (Homo sapiens) (UniProt Q00535+Q96SW2); assay: Protac activity at CDK5/CRBN in human HEK293 cells assessed as degradation of CDK5 at 1 uM measured upto 24 hrs by Western blot analysis; format: cell-based; details: time hrs <=24; procedure, shortened: as §2
[27] = molecular target: T11, Protein cereblon/Cyclin-dependent kinase 7 (Homo sapiens) (UniProt P50613+Q96SW2); assay: Protac activity at CDK7/CRBN in human HEK293 cells assessed as degradation of CDK7 at 0.01 to 10 uM incubated for 24 hrs by Western blot analysis; format: cell-based; details: dose 0.01-10 µM
[28] = molecular target: T10, Protein cereblon/Cyclin-dependent kinase 5 (Homo sapiens); assay: Protac activity at CDK5/CRBN in human HEK293 cells assessed as degradation of CDK5 at 0.01 to 10 uM incubated for 24 hrs by Western blot analysis; format: cell-based; details: dose 0.01-10 µM
[29] = molecular target: T11, Protein cereblon/Cyclin-dependent kinase 7 (Homo sapiens); assay: Protac activity at CDK7/CRBN in human HEK293 cells assessed as degradation of CDK7 at 1 uM measured upto 24 hrs by Western blot analysis; format: cell-based; details: time hrs <=24; procedure, shortened: as §2
[30] = system: MIA PaCa-2; assay: Antiproliferative activity against human MIA PaCa-2 cells assessed as sensitizing activity by measuring combination index at ED50 measured after 3 days in presence of ABT- 199 by Prestoblue assay; format: functional; details: time 3 day; procedure, shortened: as §1
[31] = molecular target: T5, Protein cereblon/Cyclin-dependent kinase 9; assay: Protac activity at CDK9/CRBN in human HEK293 cells assessed as degradation of CDK9 incubated for 24 hrs by Western blot analysis; format: cell-based
Procedure, shortened: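 HEK293 cells were treated with increasing concentrations (0.01–10 μM) for 24 hr. Lysates were analysed by western blot for CDK9 degradation.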

[32] = molecular target: T6, Cyclin-dependent kinase 9; assay: Inhibition of CDK9 (unknown origin)
[33] = molecular target: T9, Cyclin-dependent kinase 5; assay: Inhibition of CDK5 (unknown origin)
[34] = molecular target: T5, Protein cereblon/Cyclin-dependent kinase 9; assay: Protac activity at CDK9/CRBN in human HEK293 cells assessed as degradation of CDK9 at 1 uM measured up to 24 hrs by Western blot analysis; format: cell-based; details: time hrs <=24; procedure, shortened: as §2
[35] = molecular target: T12, Protein cereblon/Cyclin-dependent kinase 4 (Homo sapiens) (UniProt P11802+Q96SW2); assay: Protac activity at CDK4/CRBN in human HEK293 cells assessed as degradation of CDK4 at 1 uM measured upto 24 hrs by Western blot analysis; format: cell-based; details: time hrs <=24; procedure, shortened: as §2
[36] = system: MIA PaCa-2; assay: Antiproliferative activity against human MIA PaCa-2 cells assessed as sensitizing activity by measuring combination index at ED75 measured after 3 days in presence of WEHI-539 by Prestoblue assay; format: functional; details: time 3 day; procedure, shortened: as §1
[37] = molecular target: T8, Protein cereblon/Cyclin-dependent kinase 12 (Homo sapiens); assay: Protac activity at CDK12/CRBN in human HEK293 cells assessed as degradation of CDK12 at 0.01 to 10 uM incubated for 24 hrs by Western blot analysis; format: cell-based; details: dose 0.01-10 µM
[38] = molecular target: T1, Protein cereblon/Cyclin-dependent kinase 1 (Homo sapiens); assay: Protac activity at CDK1/CRBN in human HEK293 cells assessed as degradation of CDK1 at 1 uM measured upto 24 hrs by Western blot analysis; format: cell-based; details: time hrs <=24; procedure, shortened: as §2
[39] = molecular target: T1, Protein cereblon/Cyclin-dependent kinase 1 (Homo sapiens); assay: Protac activity at CDK1/CRBN in human HEK293 cells assessed as degradation of CDK1 at 1 uM incubated for 24 hrs in presence of MG132 by Western blot analysis; format: cell-based; procedure, shortened: as §4
[40] = molecular target: T7, Protein cereblon/Cyclin-dependent kinase 2 (Homo sapiens); assay: Protac activity at CDK2/CRBN in human HEK293 cells assessed as degradation of CDK2 at 0.01 to 10 uM incubated for 24 hrs by Western blot analysis; format: cell-based; details: dose 0.01-10 µM
[41] = molecular target: T12, Protein cereblon/Cyclin-dependent kinase 4 (Homo sapiens); assay: Protac activity at CDK4/CRBN in human HEK293 cells assessed as degradation of CDK4 at 0.01 to 10 uM incubated for 24 hrs by Western blot analysis; format: cell-based; details: dose 0.01-10 µM
[42] = molecular target: CDK9/Cyclin K (Homo sapiens) (UniProt P50750+O75909); assay: Protac activity at Cyclin K/CRBN in human HEK293 cells assessed as degradation of cyclin K at 0.01 to 10 uM incubated for 24 hrs by Western blot analysis; format: cell-based; details: dose 0.01-10 µM
[43] = molecular target: T5, Protein cereblon/Cyclin-dependent kinase 9; assay: Protac activity at CDK9/CRBN in human HEK293 cells assessed as degradation of CDK9 by Western blot analysis; format: cell-based; details: TDE = time-dependent effect
[44] = molecular target: T8, Protein cereblon/Cyclin-dependent kinase 12 (Homo sapiens); assay: Protac activity at CDK12/CRBN in human HEK293 cells assessed as degradation of CDK12 at 1 uM incubated for 24 hrs in presence of MG132 by Western blot analysis; format: cell-based; procedure, shortened: as §4
[45] = molecular target: T11, Protein cereblon/Cyclin-dependent kinase 7 (Homo sapiens); assay: Protac activity at CDK7/CRBN in human HEK293 cells assessed as degradation of CDK7 at 10 uM incubated for 24 hrs in presence of pomalidomide by Western blot analysis; format: cell-based; procedure, shortened: as §3

T1 sequence (P06493 whole entry, looked up): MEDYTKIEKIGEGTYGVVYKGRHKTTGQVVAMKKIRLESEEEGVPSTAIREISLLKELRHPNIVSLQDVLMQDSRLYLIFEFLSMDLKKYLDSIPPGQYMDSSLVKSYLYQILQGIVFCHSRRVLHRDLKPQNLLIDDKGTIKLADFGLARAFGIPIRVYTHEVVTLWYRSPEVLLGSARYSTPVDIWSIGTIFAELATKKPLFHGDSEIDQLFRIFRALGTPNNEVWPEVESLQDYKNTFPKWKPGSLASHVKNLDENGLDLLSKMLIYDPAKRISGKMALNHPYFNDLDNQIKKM
T1 sequence (Q96SW2 whole entry, looked up): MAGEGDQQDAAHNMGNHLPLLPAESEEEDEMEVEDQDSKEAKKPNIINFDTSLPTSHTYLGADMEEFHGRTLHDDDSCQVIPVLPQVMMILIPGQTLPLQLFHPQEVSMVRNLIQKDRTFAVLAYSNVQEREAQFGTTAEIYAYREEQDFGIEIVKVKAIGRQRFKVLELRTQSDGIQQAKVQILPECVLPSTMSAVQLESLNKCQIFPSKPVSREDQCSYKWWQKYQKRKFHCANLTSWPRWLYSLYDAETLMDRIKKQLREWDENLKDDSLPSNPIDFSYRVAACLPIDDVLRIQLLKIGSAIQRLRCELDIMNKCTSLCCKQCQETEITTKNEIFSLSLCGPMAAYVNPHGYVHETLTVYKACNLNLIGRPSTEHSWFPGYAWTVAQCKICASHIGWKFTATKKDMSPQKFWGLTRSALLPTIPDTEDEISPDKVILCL
T11 sequence (P50613 whole entry, looked up): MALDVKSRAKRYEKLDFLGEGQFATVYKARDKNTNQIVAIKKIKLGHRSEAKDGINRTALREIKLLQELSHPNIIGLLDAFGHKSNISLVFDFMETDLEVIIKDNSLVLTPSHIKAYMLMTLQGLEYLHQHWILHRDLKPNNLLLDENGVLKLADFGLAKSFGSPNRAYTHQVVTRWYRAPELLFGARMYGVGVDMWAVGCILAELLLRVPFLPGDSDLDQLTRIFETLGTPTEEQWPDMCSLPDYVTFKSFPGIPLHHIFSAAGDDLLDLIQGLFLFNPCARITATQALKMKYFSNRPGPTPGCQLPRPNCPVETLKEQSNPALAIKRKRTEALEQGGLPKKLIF
T11 sequence (Q96SW2 whole entry, looked up): as the sequence (Q96SW2 whole entry, looked up) above
T8 sequence (Q96SW2 whole entry, looked up): as above
T8 sequence (Q9NYV4 whole entry, looked up): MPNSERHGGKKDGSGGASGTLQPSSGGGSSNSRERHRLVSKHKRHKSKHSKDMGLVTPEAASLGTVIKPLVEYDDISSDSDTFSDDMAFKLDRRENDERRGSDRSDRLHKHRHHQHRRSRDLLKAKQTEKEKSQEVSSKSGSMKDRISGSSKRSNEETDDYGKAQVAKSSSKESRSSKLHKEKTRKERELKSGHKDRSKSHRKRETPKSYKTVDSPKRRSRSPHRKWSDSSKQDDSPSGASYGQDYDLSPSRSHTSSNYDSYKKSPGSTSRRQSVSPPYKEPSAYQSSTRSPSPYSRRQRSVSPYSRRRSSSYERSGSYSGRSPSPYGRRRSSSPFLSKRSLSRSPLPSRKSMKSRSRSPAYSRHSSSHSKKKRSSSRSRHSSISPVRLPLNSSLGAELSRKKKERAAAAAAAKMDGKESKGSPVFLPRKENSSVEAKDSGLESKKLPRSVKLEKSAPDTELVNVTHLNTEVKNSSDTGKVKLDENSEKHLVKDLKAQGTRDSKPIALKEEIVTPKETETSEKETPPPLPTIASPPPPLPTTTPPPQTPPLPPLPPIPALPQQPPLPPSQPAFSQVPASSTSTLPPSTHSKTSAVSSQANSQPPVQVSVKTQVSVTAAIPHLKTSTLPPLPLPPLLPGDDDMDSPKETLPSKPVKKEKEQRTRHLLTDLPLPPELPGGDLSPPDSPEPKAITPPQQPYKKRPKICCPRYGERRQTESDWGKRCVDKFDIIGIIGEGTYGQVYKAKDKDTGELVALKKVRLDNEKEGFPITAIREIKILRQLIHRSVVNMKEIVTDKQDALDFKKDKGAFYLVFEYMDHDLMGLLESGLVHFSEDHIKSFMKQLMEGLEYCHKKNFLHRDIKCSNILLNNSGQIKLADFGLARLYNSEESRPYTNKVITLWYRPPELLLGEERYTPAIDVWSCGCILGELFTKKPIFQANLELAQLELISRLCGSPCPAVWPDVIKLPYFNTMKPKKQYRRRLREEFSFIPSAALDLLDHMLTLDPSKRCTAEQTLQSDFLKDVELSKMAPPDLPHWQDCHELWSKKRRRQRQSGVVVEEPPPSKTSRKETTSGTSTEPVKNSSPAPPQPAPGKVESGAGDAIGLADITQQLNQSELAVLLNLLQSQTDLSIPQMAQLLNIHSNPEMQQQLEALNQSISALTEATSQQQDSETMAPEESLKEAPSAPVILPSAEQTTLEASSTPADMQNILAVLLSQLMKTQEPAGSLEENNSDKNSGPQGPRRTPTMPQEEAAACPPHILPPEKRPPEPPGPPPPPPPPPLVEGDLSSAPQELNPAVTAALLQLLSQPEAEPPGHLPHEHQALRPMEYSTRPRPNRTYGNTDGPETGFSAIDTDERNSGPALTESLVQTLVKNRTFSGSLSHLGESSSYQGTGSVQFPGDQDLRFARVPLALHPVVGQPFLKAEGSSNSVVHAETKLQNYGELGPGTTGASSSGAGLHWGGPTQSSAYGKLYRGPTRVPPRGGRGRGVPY
T6 sequence (P50750 whole entry): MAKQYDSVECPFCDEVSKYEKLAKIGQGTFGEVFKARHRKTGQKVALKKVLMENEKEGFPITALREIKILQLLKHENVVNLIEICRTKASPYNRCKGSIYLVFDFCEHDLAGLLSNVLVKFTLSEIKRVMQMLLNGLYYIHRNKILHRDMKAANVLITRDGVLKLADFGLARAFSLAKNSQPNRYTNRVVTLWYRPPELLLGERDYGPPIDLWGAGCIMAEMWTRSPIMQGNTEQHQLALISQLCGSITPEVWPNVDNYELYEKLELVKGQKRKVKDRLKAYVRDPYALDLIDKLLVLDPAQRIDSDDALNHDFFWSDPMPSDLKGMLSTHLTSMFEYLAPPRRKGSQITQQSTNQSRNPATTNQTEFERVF
T10 sequence (Q00535 whole entry, looked up): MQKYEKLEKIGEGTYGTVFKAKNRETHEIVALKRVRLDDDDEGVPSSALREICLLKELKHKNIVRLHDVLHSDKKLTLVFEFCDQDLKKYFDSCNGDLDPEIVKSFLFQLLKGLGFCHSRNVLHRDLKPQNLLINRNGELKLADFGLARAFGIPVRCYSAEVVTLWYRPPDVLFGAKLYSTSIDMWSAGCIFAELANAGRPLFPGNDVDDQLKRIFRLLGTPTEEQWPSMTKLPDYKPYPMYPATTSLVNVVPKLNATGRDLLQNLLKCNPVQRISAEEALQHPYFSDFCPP
T10 sequence (Q96SW2 whole entry, looked up): as the sequence (Q96SW2 whole entry, looked up) above
T9 sequence (Q00535 whole entry): as the sequence (Q00535 whole entry, looked up) above

## O=C(CCCOc1ccc(CC(=O)Nc2cc(C3CCC3)[nH]n2)cc1)NCCCCNc1cccc2c1C(=O)N(C1CCC(=O)NC1=O)C2=O (stereo unspecified)
[1]
  Activity: inactive
[2]
  CI: 0.001
[3]
  Activity: inactive
[4]
  Kd: 385 nM
[5]
  CI: 1
[6]
  Activity: inactive
[7]
  Activity: 100%
[8]
  CI: 0.1
[9]
  Activity: inactive
[10]
  Kd: 1050 nM
[11]
  CI: 0.35
[12]
  CI: 0.001
[13]
  Activity: inactive
[14]
  Activity: inactive
[15]
  CI: 0.16
[16]
  Activity: inactive
[17]
  Activity: Active
[18]
  CI: 0.12
[19]
  Activity: Active
[20]
  Activity: inactive
[21]
  Kd: 815 nM
[22]
  Activity: inactive
[23]
  Activity: inactive
[24]
  Activity: inactive
[25]
  IC50: 155 nM
[26]
  Activity: inactive
[27]
  Activity: inactive
[28]
  Activity: inactive
[29]
  Activity: inactive
[30]
  CI: 0.02
[31]
  Activity: Dose-Dependent Effect
  DC50: 158 nM
[32]
  IC50: 530 nM
[33]
  IC50: 7 nM
[34]
  Activity: Active
[35]
  Activity: inactive
[36]
  CI: 0.6
[37]
  Activity: inactive
[38]
  Activity: inactive
[39]
  Activity: inactive
[40]
  Activity: inactive
[41]
  Activity: inactive
[42]
  Activity: inactive
[43]
  Activity: Tde
[44]
  Activity: inactive
[45]
  Activity: inactive
